# From PubChem
# mABHD4 FP: ABHD4 inhibitors, primary screen, biochemical, fluorescence polarization, mouse. inhibition, % at 8.92 µM. purified mABHD4, FP-Rh probe fluorescence polarization. actives 0.54% (n = 370,000);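 active = inhibition exceeding the mean over every tested compound plus 3 SD, cut at about 30% in these data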
# Target sequence (Q8VD66 whole entry, looked up): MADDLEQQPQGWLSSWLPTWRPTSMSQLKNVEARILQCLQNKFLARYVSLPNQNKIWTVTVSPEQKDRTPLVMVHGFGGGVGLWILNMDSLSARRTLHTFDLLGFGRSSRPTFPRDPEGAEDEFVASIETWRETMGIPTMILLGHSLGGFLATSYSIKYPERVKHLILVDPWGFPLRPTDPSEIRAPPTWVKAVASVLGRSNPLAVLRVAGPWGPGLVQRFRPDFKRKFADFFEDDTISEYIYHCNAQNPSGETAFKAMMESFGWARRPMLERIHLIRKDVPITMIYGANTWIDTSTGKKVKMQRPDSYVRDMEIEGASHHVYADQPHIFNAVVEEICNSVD
#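 System: mouse ABHD4 enzyme, wild type / Medium: HEPES pH 7.0, NaCl, Pluronic buffer / Reagent: FP-Rh activity-based fluorescent probe / Control set: S159A mutant high control, sample median low control / Detection: fluorescence polarization with parallel and perpendicular emission, 525/598 nm / Schedule: 45 min + 60 min at 25 °C / Compound dosing: 8.92 µM, single dose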
# PAFAH1B2 inh: PAFAH1B2 enzyme inhibitors, primary screen, biochemical, fluorescence polarization, human. Platelet-activating factor acetylhydrolase IB subunit alpha2 (Homo sapiens), P68402. recombinant PAFAH1B2, FP-rhodamine activity probe. inhibition, % at 3.39 µM. actives 1.2% (n = 340,000);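 active = inhibition above the mean of all tested compounds plus 3 SD, cut at about 24% in these data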
# Target sequence (P68402 whole entry, looked up): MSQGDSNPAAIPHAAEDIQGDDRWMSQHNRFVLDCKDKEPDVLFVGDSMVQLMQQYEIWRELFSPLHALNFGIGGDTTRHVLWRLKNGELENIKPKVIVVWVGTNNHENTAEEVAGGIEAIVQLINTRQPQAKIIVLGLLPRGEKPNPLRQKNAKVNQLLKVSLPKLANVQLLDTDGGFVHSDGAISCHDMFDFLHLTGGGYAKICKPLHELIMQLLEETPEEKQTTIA
# PAFAH2 inh: PAFAH2 enzyme inhibitors, primary screen, biochemical, fluorescence polarization, human; Platelet-activating factor acetylhydrolase 2, cytoplasmic (Homo sapiens), Q99487; recombinant PAFAH2, FP-rhodamine activity probe; inhibition, % at 3.39 µM; actives 0.99% (n = 340,000);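 active = inhibition above the mean over all tested compounds plus 3 SD, cut at about 30% in these data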;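 note: inhibitors block probe labeling of enzyme so polarization drops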
# HTRA1 inhibitor: HTRA1 serine protease inhibitors, primary screen, biochemical, fluorescence polarization, HTS. Q92743. AID 504803, 2011. recombinant HTRA1, FP-rhodamine activity-based probe. actives 0.5% (n = 340,000). inhibition, % at 5.96 µM; in the data active = inhibition above about 36%
# PAFAH1B3 inh: PAFAH1B3 enzyme inhibitors, primary screen, biochemical, fluorescence polarization, human | Platelet-activating factor acetylhydrolase IB subunit alpha1 (Homo sapiens), Q15102 | recombinant PAFAH1B3, FP-rhodamine probe | inhibition, % at 3.39 µM | actives 0.28% (n = 340,000);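 active = inhibition above the screen-wide average of all tested compounds plus 3 SD, cut at about 25% in these data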
# pPAFAH inh: pPAFAH enzyme inhibitors, primary screen, biochemical, fluorescence polarization, human; Platelet-activating factor acetylhydrolase (Homo sapiens), Q13093; recombinant pPAFAH, FP-rhodamine probe fluorescence polarization; inhibition, % at 3.39 µM; actives 1.5% (n = 330,000); AID 463082, 2010;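 active = inhibition above the mean inhibition across the screen plus 3 SD, cut at about 25% in these data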;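 note: inhibitors block binding of the rhodamine activity-based probe so polarization drops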
# A number is an active result; n = inactive; x = no result given. Hits are enriched below; roughly 2.8% of the tested compounds scored in any of these assays.
SMILES,mABHD4 FP,PAFAH1B2 inh,PAFAH2 inh,HTRA1 inhibitor,PAFAH1B3 inh,pPAFAH inh
O=C(O)c1ccc(-n2nnnc2SCc2ccccc2Br)cc1,n,27,n,n,n,n
O=C(CSC(=S)N1CCCC1)Nc1cc2c(cc1Br)OCCO2,n,n,n,n,n,n
C1CCCCCC2(CCCCC1)OCC(CN1CCOCC1)O2 (configuration not stated),n,26,n,n,n,n
COc1ccc(Cn2cc(CN3[C@@H](C)COc4cc(Br)ccc4S3(=O)=O)nn2)cc1,n,x,x,x,x,x
CCCCC(=O)N[C@H]1CC[C@@]23CCCN2C(=O)CCC[C@H]3[C@H]1CCC,n,x,x,x,x,x
O=C(CCN1CCN(S(=O)(=O)c2ccc(Cl)cc2)CC1)Nc1ccccc1F,n,n,n,n,n,n
COc1ccc(C2Nc3ccccc3C(=O)N2Cc2ccccc2)cc1COc1ccc(NC(C)=O)cc1 (configuration not stated),n,x,x,x,x,x
O=C(NN=C1CCCC1)c1cc(Cl)cc(Cl)c1O,n,n,n,n,n,34
O=C(O)CN1C(=O)/C(=C\c2cccc(OCc3ccc(Cl)cc3Cl)c2)SC1=S,n,25,n,n,n,x
CCOc1ccccc1C(=O)N1CCC(Oc2cccnc2)CC1,n,x,x,x,x,x
Cc1ccccc1-n1c(C)cc(/C=C(\C#N)C(=O)NCC2CCCO2)c1C (configuration not stated),n,n,n,n,n,26
CC(=O)Nc1ccc(NC(=O)c2ccc(NS(=O)(=O)c3cc(C(C)(C)C)ccc3C)cc2)cc1,n,n,n,n,n,n
Brc1cc2c(cc1CN1CCc3ccccc3C1)OCO2,n,n,n,n,n,n
Nc1nc(NCC(=O)O)nc(NCc2ccccc2)c1[N+](=O)[O-],n,27.7,n,n,n,n
Cc1cccc(NC(=O)CN2C(=O)CCSc3ccccc32)c1C,n,x,x,x,x,x
CN(C)/C=C(\C=O)c1onc(-c2ccccc2Cl)c1C#N,n,n,32.8,n,n,n
COc1ccc(OC)c(NC(=O)c2cc3c(Cl)nc4ccccc4c3s2)c1,n,n,n,n,n,n
O=C(Nc1nnc(SCc2c(Cl)cccc2Cl)s1)C1CC(=O)N(c2ccc3c(c2)OCCO3)C1 (configuration not stated),n,n,n,n,n,32
CCOC(=O)[C@@]12CN(C(=O)OC(C)(C)C)CC=C1N(Cc1ccc(OC)cc1)C(=O)[C@H]2CC(=O)NCc1ccccc1,n,x,x,x,x,x
O=C(NCCN1CCC(Cc2ccccc2)CC1)C1CCCN(S(=O)(=O)c2cccs2)C1 (configuration not stated),n,x,x,x,x,x
O=S1(=O)CC2c3ccccc3CN2CN1CCc1ccccc1 (configuration not stated),n,x,x,x,x,x
Cc1ccc(N2C(=O)c3cccc4c([N+](=O)[O-])ccc(c34)C2=O)c2cccnc12,n,n,n,n,n,n
CC(NS(=O)(=O)c1ccccc1)C1CC2CCC1C2 (configuration not stated),n,25.0,n,n,n,n
CCOC(=O)[C@@]12CCC3=C1N(CCC3)C(=O)[C@H](CC(=O)NCCc1ccccc1OC)C2,n,x,x,x,x,x
COC(=O)[C@]12C[C@H](CC(=O)N3CCN(C(=O)c4ccco4)CC3)C(=O)N(CCc3ccc(OC)c(OC)c3)C1=C[C@H](COCc1ccccc1)O[C@@H]2C,n,x,x,x,x,x
SMILES,mABHD4 FP,PAFAH1B2 inh,PAFAH2 inh,HTRA1 inhibitor,PAFAH1B3 inh,pPAFAH inh
Cc1cccc(OCC(=O)Nc2nnc(S(=O)(=O)N3CCC(C)CC3)s2)c1,n,27,n,n,n,n
Cc1ccc2nc(-c3ccc(NC(=O)CSc4nnc(-c5ccccc5)n4Cc4ccco4)cc3)sc2c1,n,x,x,x,x,x
O=C(O)c1ccccc1C(=O)NCCc1ccc(Cl)cc1,n,29.6,n,n,n,n
CC(=O)NNC(=O)c1sc(=S)n2c1[nH]c(=O)c1sccc12,n,n,n,n,n,33
COC(=O)[C@]12C[C@H](CC(=O)NCC34CC5CC(CC(C5)C3)C4)C(=O)N(Cc3ccco3)C1=C[C@H](C(C)C)O[C@@H]2C1CC1,n,x,x,x,x,x
COc1cc(/C=N/NC(=S)NCCc2ccccc2)cc(OC)c1OC,n,n,n,n,n,x
CCOc1cc(/C=N/N=C2/NC(=O)C(CC(=O)O)S2)ccc1OCc1ccccc1Cl (configuration not stated),n,n,n,n,n,25.7
COc1ccc(CNC2CCC23CCCCC3)cc1OC (configuration not stated),n,x,x,x,x,x
O=c1/c(=C\c2cc([N+](=O)[O-])cc([N+](=O)[O-])c2O)sc2nc3ccccc3n12,x,n,n,n,n,25.6
O=C(COC(=O)c1c(Cl)cccc1Cl)NC1CCCCCCC1,n,n,n,n,n,n
O=c1cc(O)nc(SCc2ccc(Cl)cc2)[nH]1,n,56.5,n,n,n,n
CC(C)(C)c1ccc(C(=O)C2CCCN(C(=O)CN3CCCC3=O)C2)cc1 (configuration not stated),n,n,n,n,n,n
O=C(CCNC(=O)c1ccc(Cl)cc1)NCc1cccc(C(F)(F)F)c1,n,25,n,n,n,n
O=C(NC(=S)Nc1cc([N+](=O)[O-])ccc1O)c1ccc2c(c1)OCO2,n,n,n,n,n,29
C[C@H]1COC(=O)[C@@H](Cc2ccc(F)cc2)CC/C=C/C[C@H](CC(=O)N(CCO)Cc2ccccc2)C(=O)N1,n,24.8,n,n,n,n
CCOc1ccc(OCCC(=O)OCC(=O)N2CCN(S(=O)(=O)c3ccc(C)cc3)CC2)cc1,n,n,n,n,n,n
CC1=C(C#N)C(=O)N(C2CCS(=O)(=O)C2)C(=O)/C1=C\c1ccc(C)o1 (configuration not stated),x,x,x,x,x,37
O=C(CCNS(=O)(=O)c1ccccc1)OCc1nnc(-c2ccccc2)o1,n,n,n,n,n,30
CN(C)C(=O)N1CCC(C(=O)N2CCCC(C(=O)c3ccc(C(C)(C)C)cc3)C2)CC1 (configuration not stated),n,n,n,n,n,26
O=C(CSc1nnc(COc2ccccc2)n1-c1ccc(Cl)cc1)Nc1ccccc1-c1ccccc1,n,x,x,x,x,x
CC(C)C(=O)OCCCN1C(=O)CCC12CCC(c1ccccc1)CC2 (configuration not stated),n,x,x,x,x,x
CC(=O)C[C@@H](O)CC(=O)[C@@H]1OC(=O)CCCCCCCCc2ccccc21,n,28,n,n,n,n
